The sample as a whole holds a higher share of hits than the screen did.
INS promoter act: TRM-6 insulin promoter activation; TRM-6 cells (human fetal islet line), insulin promoter eGFP reporter, imaging; plate-scaled: unstimulated 0, stimulated control 100; activation, % at 2 µM; 130,000 compounds, 0.81% hits; AID 1296;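 active = activation at 2 µM above a set limit, confirmed on inspection of the cell images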;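 also: share of cells whose green reporter signal exceeds an intensity cutoff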
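Material: TRM-6 insulin promoter–eGFP reporter cells. Buffer or medium: Low-glucose (5.5 mM) medium with tamoxifen. Probe or stimulus: tamoxifen at 0.75 µM added at seeding for reporter induction. Times: tamoxifen pre-incubation 15 h overnight, then compound exposure 48 h at 37 °C. Detection: high-content imaging of fixed cells with Hoechst nuclear stain.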
Hits are given with their value; n = inactive; + = active, no number.

SMILES	INS promoter act
O=C(OCC#CCSc1nnc(-c2ccc([N+](=O)[O-])cc2)o1)c1cccs1	n
Cc1ccccc1N(CC(N)=O)S(C)(=O)=O	n
CC(O)CN(Cc1cccc(Cl)c1)CC(C)O (stereo unspecified)	n
COc1ccc(OC)c2c1nc1n2CCS1	n
CC(C)CNC(=O)CSc1nc2nn(-c3ccccc3)c(=O)c-2c2n1CCCCC2	467
C[N+]12CCCCC1C(COC(=O)c1ccc3c(c1)OCO3)CCC2 (stereo unspecified)	n
CN1\C(=C/C=C/C=C/C=[N+](C)C)C(C)(C)c2ccccc21	566.7
CCCCNc1c(N)n(CCCC)c(=O)[nH]c1=O	n
Cc1occc1C(=O)NN1C(=O)C2C3CCC(O3)C2C1=O (stereo unspecified)	n
CCOCc1nnc(NC(=O)c2ccco2)s1	n
Cc1ccc(NC(=O)/C=C/c2ccc([N+](=O)[O-])s2)c(C)c1	n
CCOc1ccc(C2N(c3cc(C)on3)C(=O)C3CCCN32)cc1OC (stereo unspecified)	120.0
COc1ccccc1/C=C/C(=O)N1CCCC1	n
Cc1cc(NC(=O)c2ccc(Cl)cc2)no1	n
Cc1nn(-c2ccccc2)c(C)c1/C=C1\C(=O)N(C)C(=S)N1C	n
COc1ccc(C2C(C#N)=C(N)Nc3onc(C(C)(C)C)c32)c(OC)c1 (stereo unspecified)	n
C=C1C(O)C[C@H]2C(=C)CCC3[C@H](OC(=O)[C@]3(O)CO)[C@@H]12 (stereo partly specified)	275
OCCN(Cc1ccccc1)Cc1cccc(F)c1	81
Cc1cc(C)cc(NC(=O)c2cccn2-c2ncc(C(F)(F)F)cc2Cl)c1	175
c1cc2c3c(cccc3c1)C(N1CCN(C3=Nc4cccc5cccc3c45)CC1)=N2	n
Cc1ccc(NC(=O)C2CCCN2C(=O)Oc2ccccc2)cc1C (stereo unspecified)	n
CC(C)CCNC(=S)Nc1ccc(F)cc1	n
O=C(NC1CCCC1)C(c1ccsc1)N(C(=O)Cc1cccs1)c1cccc(F)c1 (stereo unspecified)	n
Cc1ccc(NC(=O)c2ccncc2)cc1[N+](=O)[O-]	n
CC(NC(=O)c1ccc(N(C)C)cc1)C1CC2CCC1C2 (stereo unspecified)	n
SMILES	INS promoter act
Cc1ccc(-c2nc(N/N=C/c3cccc([N+](=O)[O-])c3)c3ccccc3n2)cc1	n
Cc1ccc(-n2c(SCC(=O)N3CCOCC3)nnc2-c2cccnc2)cc1	n
CN(C)S(=O)(=O)c1cc(NC(=O)[C@H](Cc2ccccc2)N2C(=O)c3ccccc3C2=O)ccc1Cl	414
CCCCC(Nc1ncnc2ccccc12)C(=O)O (stereo unspecified)	n
CCOC(=O)C1C(=O)NC(SCC(N)=O)=C(C#N)C1c1ccccc1OCC (stereo unspecified)	n
CCCCNC(=O)[C@H](Cc1c[nH]c2ccccc12)NC(=O)c1ccccc1Cl	n
Cc1ccc(C(=O)OCn2ncc(Cl)c(Cl)c2=O)cc1	194
C=C(Cl)COc1ccc2c(CCC)cc(=O)oc2c1	n
O=C(CSc1nnc2ccccn12)NCc1cccs1	n
COC(=O)c1ccc(Oc2nc(Nc3ccccc3)nc(N(C)C)n2)cc1	585
CCOC(=O)c1c(N)n(C2CC(C)(C)NC(C)(C)C2)c2nc3ccccc3nc12	n
Clc1ccccc1-c1nnc2sc(-c3cccs3)nn12	n
Cc1csc(NC(=O)c2cccc(S(=O)(=O)N3CCCCC3)c2)n1	n
Cc1ccc(C(=O)COC(=O)CCC(=O)NC2CCCCC2)cc1C	n
COc1ccc(S(=O)(=O)NC2CCCCC2)c(C)c1C	n
COc1ccc(N(CC(=O)N2CCN(Cc3ccc4c(c3)OCO4)CC2)S(C)(=O)=O)cc1OC	n
CC12CCC(C(=O)N3CCc4ccccc43)(CC1=O)C2(C)C (stereo unspecified)	514
Cn1c(N)c(C(=O)COC(=O)c2ccc3c(c2)OCCO3)c(=O)n(C)c1=O	n
COC(=O)Cc1cnc(NC(=O)C2C3CCC(C3)C2C(=O)O)s1 (stereo unspecified)	n
Cc1ccc(C(=O)O)cc1-c1ccc(C=C2C(=O)c3ccccc3C2=O)o1	n
CCOC(=O)c1cc(-c2cc3ccccc3o2)nc2c1c(=O)[nH]c(=O)n2CCOC	n
CC(C)CNC(=O)NC(=O)COC(=O)c1cc(F)cc(F)c1	333
O=C(NCCCn1ccnc1)C(=O)NCC1OCCN1S(=O)(=O)c1ccc(Br)cc1 (stereo unspecified)	n
CCCN1C(=O)c2cccc3c(N4CCCCC4)ccc(c23)C1=O	244.8
Nn1c(SCC(=O)N2CCOCC2)nnc1-c1ccccc1Cl	111.1
SMILES	INS promoter act
O=C(/C=C/c1cccc([N+](=O)[O-])c1)NCCN1CCOCC1	n
CCOC(=O)N1CCN(C(=O)C2CCN(S(=O)(=O)N3CCCC3)CC2)CC1	n
CCOCCc1nnc(NC(=O)Cc2ccccc2)s1	n
CC(=O)c1ccc(NC(=O)CSc2nnc(Cn3c(=O)sc4ccccc43)n2C)cc1	n
Cc1cc(C)cc(NC(=S)NCc2ccc3c(c2)OCO3)c1	n
COC(=O)c1c(C)oc2ccc(NS(=O)(=O)c3cc(OC)ccc3OC)cc12	n
O=C(CSCc1ccccc1)N1CCN(c2ccc(F)cc2)CC1	n
CCOC(=O)C1CCN(C(=O)N(CC)CC)CC1	253.5
CCOC(=O)c1nn(-c2ccccc2F)c(-c2ccccc2)c1C(=O)c1ccccc1	n
Cc1ccccc1C(=O)O/N=C(\N)c1ccncc1	508.3
COC(=O)c1[nH]c2cc(C)ccc2c1NC(=O)CN1CCCc2ccccc21	190.9
Cc1nnc(NC(=O)c2oc3c(ccc4ccccc43)c2C)s1	n
CC[n+]1c(/C=C/N(C)c2ccccc2)oc2ccccc21	n
Cc1ccc2[nH]c(-c3ccccc3)c(CN3CCOCC3)c(=O)c2c1	n
O=C(COC(=O)c1ccc(Br)o1)Nc1cccc(S(=O)(=O)N2CCCCCC2)c1	n
Brc1cc2c(cc1/C=N/Nc1nc(N3CCCCC3)nc(N3CCCCC3)n1)OCO2	n
COc1ccc(S(=O)(=O)Nc2cc3c4c(oc3c3ccccc23)CC(C)(C)CC4=O)cc1	87
CCC/C(=N\NC(=O)c1cccc(C)c1)c1ccccc1	n
O=C(Nc1nc(SCc2ccc(F)cc2)ns1)c1ccco1	n
S=c1[nH]nc(COc2ccc(Cl)cc2)n1C1CCCCC1	437.1
CCOc1cc(C(=O)N(C)Cc2cc3cc(OC)ccc3[nH]c2=O)cc(OCC)c1OCC	n
CC(C)C(NS(=O)(=O)c1cccs1)C(=O)NCCN1CCN(c2ccccc2)CC1 (stereo unspecified)	n
Cc1c(Cl)cccc1NCC(=O)NN=C1CCCC1	337
COc1ccc(NC2=C(C(C)=O)C(c3ccc(OC)cc3)C(C(C)=O)C(C)(O)C2)cc1 (stereo unspecified)	316.7
COc1ccc(-c2[nH]ncc2CN2CCC(N3CCSCC3)CC2)c(F)c1	n
SMILES	INS promoter act
C/C(=N\n1cnnc1)c1ccc(C#N)cc1	n
O=C(CCC(=O)OCC(=O)c1ccc(Br)cc1)Nc1ccc(Br)c2cccnc12	n
Cc1nc2cc(-c3ccccc3)nn2c(C)c1CCC(=O)NC(C)c1ccc2c(c1)OCCO2 (stereo unspecified)	n
CCC(=O)/C=C1/Sc2ccccc2N1CC	n
O=C(Cc1ccc([N+](=O)[O-])cc1)Nc1nnc(C2CC2)s1	n
Cc1ccc(-n2[nH]c(C)c(C=Nc3ccc(Br)cn3)c2=O)cc1	n
O=C1NCCN1Cc1cccc(Cl)c1	n
CN(C)/C=C(\C=O)c1ncc(C(F)(F)F)cc1Cl	n
CCOC(=O)C(C)c1c(C)[nH]c(=S)[nH]c1=O (stereo unspecified)	n
CC(=O)Nc1cccc(NC(=O)CSc2nnnn2C(C)C)c1	n
